Experimental data taken from ChEMBL document CHEMBL1135421, “2-(Anilinomethyl)imidazolines as alpha1 adrenergic receptor agonists: the discovery of alpha1a subtype selective 2'-alkylsulfonyl-substituted analogues” (J Med Chem, 2002).
One block for each compound: values may come before it.

Assays:
[1] = molecular target: T1, Alpha-2C adrenergic receptor (Homo sapiens) (UniProt P18825); assay: Agonist potency at Alpha-2C adrenergic receptor assayed in CHO cells expressing human Alpha-2C adrenergic receptor; assay type: functional, cell-based
T1 sequence (whole entry): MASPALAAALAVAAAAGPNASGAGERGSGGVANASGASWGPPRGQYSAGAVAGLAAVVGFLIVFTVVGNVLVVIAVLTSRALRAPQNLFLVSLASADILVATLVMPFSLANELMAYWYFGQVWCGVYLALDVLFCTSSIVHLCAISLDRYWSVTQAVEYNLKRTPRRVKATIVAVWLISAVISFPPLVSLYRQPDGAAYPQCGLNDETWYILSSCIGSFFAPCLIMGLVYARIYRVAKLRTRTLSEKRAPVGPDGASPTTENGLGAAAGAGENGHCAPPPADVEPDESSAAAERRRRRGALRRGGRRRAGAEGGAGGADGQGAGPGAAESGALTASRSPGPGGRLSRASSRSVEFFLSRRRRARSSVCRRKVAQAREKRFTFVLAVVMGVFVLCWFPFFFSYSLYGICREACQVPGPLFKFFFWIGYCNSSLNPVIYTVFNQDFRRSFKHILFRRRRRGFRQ

[2] = molecular target: T2, Alpha-1A adrenergic receptor (Homo sapiens) (UniProt P35348); assay: Agonist potency at Alpha-1 adrenergic receptor assayed in rat-1 fibroblasts expressing human Alpha-1 adrenergic receptor; assay type: functional
T2 sequence (whole entry): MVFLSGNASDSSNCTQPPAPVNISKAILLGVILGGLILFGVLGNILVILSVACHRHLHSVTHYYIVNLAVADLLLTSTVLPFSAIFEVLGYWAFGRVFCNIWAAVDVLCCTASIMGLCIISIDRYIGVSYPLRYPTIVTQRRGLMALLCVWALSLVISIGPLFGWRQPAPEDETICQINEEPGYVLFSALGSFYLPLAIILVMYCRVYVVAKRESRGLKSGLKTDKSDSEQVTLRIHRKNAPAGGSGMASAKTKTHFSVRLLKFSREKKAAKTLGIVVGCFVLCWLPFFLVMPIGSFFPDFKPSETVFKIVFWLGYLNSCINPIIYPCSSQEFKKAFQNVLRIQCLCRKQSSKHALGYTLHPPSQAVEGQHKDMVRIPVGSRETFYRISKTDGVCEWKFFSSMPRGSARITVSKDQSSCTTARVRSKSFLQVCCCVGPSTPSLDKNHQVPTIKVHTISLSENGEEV
How it was run: (§1)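 Rat-1 fibroblasts expressing human α1a/α1b/α1d, grown in DMEM with 10% heat-inactivated FBS and 0.6 mg/mL G418, plated 6000 cells/well and cultured 48 h at 37 °C. Loaded 2 h at 37 °C with Calcium Green (4 μM), 0.2% pluronic acid and 2.5 mM probenecid in HEPES buffer pH 7.4. FLIPR read at room temperature: 10 s baseline, then 50 s after compound. 11-point curves as % of 40 μM phenylephrine response, top concentration typically 5 μM.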

[3] = molecular target: T3, Alpha-1D adrenergic receptor (Homo sapiens) (UniProt P25100); assay: (§2) Agonist potency at Alpha-1D adrenergic receptor assayed in rat-1 fibroblasts expressing human alpha1d; assay type: functional; how it was run: as §1
T3 sequence (whole entry): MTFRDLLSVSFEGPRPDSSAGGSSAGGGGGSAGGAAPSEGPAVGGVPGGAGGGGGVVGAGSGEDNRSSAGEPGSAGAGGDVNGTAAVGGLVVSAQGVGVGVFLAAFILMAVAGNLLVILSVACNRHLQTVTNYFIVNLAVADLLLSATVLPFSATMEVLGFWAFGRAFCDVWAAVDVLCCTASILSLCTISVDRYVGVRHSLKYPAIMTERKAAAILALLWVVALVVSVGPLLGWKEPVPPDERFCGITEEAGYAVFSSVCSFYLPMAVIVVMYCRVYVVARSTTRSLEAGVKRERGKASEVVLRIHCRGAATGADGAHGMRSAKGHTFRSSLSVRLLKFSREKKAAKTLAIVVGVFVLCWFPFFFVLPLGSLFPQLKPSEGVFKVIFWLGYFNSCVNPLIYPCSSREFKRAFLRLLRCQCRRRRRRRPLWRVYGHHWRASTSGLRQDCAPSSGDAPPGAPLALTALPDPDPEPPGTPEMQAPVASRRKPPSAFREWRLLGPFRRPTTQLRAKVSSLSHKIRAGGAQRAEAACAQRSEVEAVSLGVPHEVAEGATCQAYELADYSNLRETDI

[4] = molecular target: T4, Alpha-2A adrenergic receptor (Homo sapiens) (UniProt P08913); assay: Agonist potency at Alpha-2A adrenergic receptor assayed in CHO cells expressing human alpha-2a; assay type: functional, cell-based
T4 sequence (whole entry): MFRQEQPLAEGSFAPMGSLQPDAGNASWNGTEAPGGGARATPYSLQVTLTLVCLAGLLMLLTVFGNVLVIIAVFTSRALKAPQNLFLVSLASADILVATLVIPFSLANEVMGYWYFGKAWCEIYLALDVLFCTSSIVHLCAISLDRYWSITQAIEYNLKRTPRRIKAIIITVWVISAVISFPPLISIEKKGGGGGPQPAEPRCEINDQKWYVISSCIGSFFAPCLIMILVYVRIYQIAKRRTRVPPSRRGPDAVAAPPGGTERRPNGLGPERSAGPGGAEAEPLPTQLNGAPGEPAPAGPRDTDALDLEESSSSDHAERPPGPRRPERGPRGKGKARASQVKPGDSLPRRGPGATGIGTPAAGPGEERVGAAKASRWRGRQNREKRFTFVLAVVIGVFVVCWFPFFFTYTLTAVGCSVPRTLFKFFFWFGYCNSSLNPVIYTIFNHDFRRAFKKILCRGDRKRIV

[5] = molecular target: T5, Alpha-1A adrenergic receptor (Homo sapiens, UniProt P35348); assay: Agonist potency at Alpha-1 adrenergic receptor assayed in rat-1 fibroblasts expressing human Alpha-1A; assay type: functional
T5 sequence (P35348 whole entry): T2 sequence (whole entry)
How it was run: (§3)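 Human α1a, α1b or α1d receptors expressed in Rat-1 fibroblasts (DMEM, 10% heat-inactivated FBS, 0.6 mg/mL G418). Cells were plated at 6000/well and grown 48 h at 37 °C. They were loaded 2 h at 37 °C with Calcium Green (4 μM), pluronic acid 0.2% and probenecid 2.5 mM in HEPES buffer pH 7.4, then read by FLIPR at room temperature: 10 s baseline, 50 s after compound. 11-point curves were expressed as % of the 40 μM phenylephrine response; top concentration typically 5 μM.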

[6] = molecular target: T6, Alpha-1D adrenergic receptor (Homo sapiens, UniProt P25100); assay: as §2; assay type: functional; how it was run: as §3
T6 sequence (P25100 whole entry): T3 sequence (whole entry)

[7] = molecular target: T7, Alpha-2A adrenergic receptor (Homo sapiens, UniProt P08913); assay: Agonist potency at Alpha-2A adrenergic receptor assayed in CHO cells expressing human alpha 2a; assay type: functional, cell-based
T7 sequence (P08913 whole entry): T4 sequence (whole entry)

[8] = molecular target: T6, Alpha-1D adrenergic receptor; assay: Agonist potency at Alpha-1D adrenergic receptor assayed in rat-1 fibroblasts; assay type: functional; how it was run: as §1
[9] = molecular target: T5, Alpha-1A adrenergic receptor; assay: Agonist potency at Alpha-1A adrenoceptors assayed in rat-1 fibroblasts expressing human Alpha-1A; assay type: functional; how it was run: as §1
[10] = molecular target: T6, Alpha-1D adrenergic receptor; assay: Agonist potency at aAlpha-1D adrenergic receptor assayed in rat-1 fibroblasts expressing human Alpha-1D adrenergic receptor; assay type: functional; how it was run: as §3

Compound: C[S+]([O-])c1ccccc1NCC1=NCCN1 (configuration not stated)
EC50 [5]: 0.49 µM
EC50 [6]: > 100 µM

Compound: CSc1ccccc1NCC1=NCCN1
EC50 [7]: 0.0398 µM
EC50 [8]: 0.00891 µM
EC50 [9]: 0.00457 µM

Compound: CS(=O)(=O)c1cc(F)ccc1NCC1=NCCN1
EC50 [10]: > 100 µM

Now from value to compound:

pEC5 [1]: 5.5
pEC5 [2]: 7.16
pEC5 [3]: < 4
pEC5 [4]: < 5
Compound: CCCS(=O)(=O)c1ccccc1NCC1=NCCN1

EC50 [5]: 0.0562 µM
EC50 [6]: > 100 µM
Compound: CS(=O)(=O)c1ccccc1NCC1=NCCN1
